ChEMBL document CHEMBL1138569, “A facile synthesis of novel biologically active 4-hydroxy-N'-(benzylidene)-2H-benzo[e][1,2]thiazine-3-carbohydrazide 1,1-dioxides” (2009)
Activity calls are given as the source filed them. No cut-off for these calls is given here.

Legend:
Escherichia coli [1] = assay: Antibacterial activity against Escherichia coli at 1 mg/ml by agar well diffusion method; type: functional, organism-based
Procedure, shortened: (§1)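 Agar well diffusion; compounds loaded into 6 mm wells at 1 mg per ml DMSO, with a DMSO-only (0) control. Read-out: inhibition zone diameter (mm).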

Bacillus subtilis [2] = assay: Antibacterial activity against Bacillus subtilis at 1 mg/ml by agar well diffusion method; type: functional, organism-based; procedure, shortened: as §1
[3] = system: Radical scavenging activity; assay: Antioxidant activity assessed as DPPH radical scavenging activity after 30 mins; type: functional; design: concentration or dose not given beside the values
Procedure, shortened: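 Test sample (0.5 mM stock in DMSO, 5 µL) mixed with 95 µL DPPH in ethanol and incubated at 37 °C for 30 min. Absorbance read at 515 nm. Percent radical scavenging calculated against a DMSO-containing control; 3-tert-butyl-4-hydroxyanisole used as reference.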

Staphylococcus aureus [4] = assay: Antibacterial activity against Staphylococcus aureus at 1 mg/ml by agar well diffusion method; type: functional; conditions: for zone of inhibition at 1000 µg/mL: read-out: IZ; procedure, shortened: as §1
[5] = system: Salmonella enterica subsp. enterica serovar Typhi str. CT18; assay: Antibacterial activity against Salmonella typhi at 1 mg/ml by agar well diffusion method; type: functional; conditions: for zone of inhibition at 1000 µg/mL: read-out: IZ
Procedure, shortened: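 Agar well diffusion against Salmonella typhi. Samples were dissolved in DMSO at 1 mg per ml and applied to 6 mm diameter wells. A solvent-only well served as control. Activity was read as inhibition zone diameter in mm.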

Shigella flexneri [6] = assay: Antibacterial activity against Shigella flexneri at 1 mg/ml by agar well diffusion method; type: functional; conditions: for zone of inhibition at 1000 µg/mL: read-out: IZ; procedure, shortened: as §1
Pseudomonas aeruginosa [7] = assay: Antibacterial activity against Pseudomonas aeruginosa at 1 mg/ml by agar well diffusion method; type: functional, organism-based; procedure, shortened: as §1
Staphylococcus aureus [8] = assay: Antibacterial activity against Staphylococcus aureus at 10 ug/disk by agar well diffusion method; type: functional; conditions: read-out: IZ
Procedure, shortened: (§2)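 Agar well diffusion with imipenem as the standard at 10 µg per disc, run alongside 6 mm wells and a DMSO-only control. Read-out: inhibition zone diameter (mm).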

Shigella flexneri [9] = assay: Antibacterial activity against Shigella flexneri at 10 ug/disk by agar well diffusion method; type: functional; conditions: read-out: IZ; procedure, shortened: as §2
Bacillus subtilis [10] = assay: Antibacterial activity against Bacillus subtilis at 10 ug/disk by agar well diffusion method; type: functional; conditions: read-out: IZ; procedure, shortened: as §2
Pseudomonas aeruginosa [11] = assay: Antibacterial activity against Pseudomonas aeruginosa at 10 ug/disk by agar well diffusion method; type: functional; conditions: read-out: IZ; procedure, shortened: as §2
Escherichia coli [12] = assay: Antibacterial activity against Escherichia coli at 10 ug/disk by agar well diffusion method; type: functional; conditions: read-out: IZ; procedure, shortened: as §2
[13] = system: Salmonella enterica subsp. enterica serovar Typhi str. CT18; assay: Antibacterial activity against Salmonella typhi at 10 ug/disk by agar well diffusion method; type: functional; conditions: read-out: IZ
Procedure, shortened: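 Agar well diffusion against Salmonella typhi, using the reference antibiotic imipenem applied at 10 µg per disc alongside 6 mm sample wells. Activity was read as inhibition zone diameter in mm.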

Compound	inhibition zone (IZ) (Escherichia coli [1])	inhibition zone (IZ) (Bacillus subtilis [2])	Activity [3] [%]	inhibition zone (IZ) (Staphylococcus aureus [4])	inhibition zone (IZ) [5]	inhibition zone (IZ) (Shigella flexneri [6])	inhibition zone (IZ) (Pseudomonas aeruginosa [7])	zone of inhibition at 1000 µg/mL (Shigella flexneri [6]) [mm]	zone of inhibition at 1000 µg/mL (Staphylococcus aureus [4]) [mm]	zone of inhibition at 1000 µg/mL [5] [mm]	zone of inhibition at 10 µg/disc (Staphylococcus aureus [8]) [mm]	zone of inhibition at 10 µg/disc (Shigella flexneri [9]) [mm]	zone of inhibition at 10 µg/disc (Bacillus subtilis [10]) [mm]	zone of inhibition at 10 µg/disc (Pseudomonas aeruginosa [11]) [mm]	zone of inhibition at 10 µg/disc (Escherichia coli [12]) [mm]	zone of inhibition at 10 µg/disc [13] [mm]
COc1ccc(/C=N/NC(=O)C2=C(O)c3ccccc3S(=O)(=O)N2)c(OC)c1	inactive	inactive	68.2	inactive	inactive	inactive	inactive	–	–	–	–	–	–	–	–	–
O=C(N/N=C/c1ccc(Cl)cc1Cl)C1=C(O)c2ccccc2S(=O)(=O)N1	inactive	inactive	43.8	inactive	inactive	–	inactive	10	–	–	–	–	–	–	–	–
O=C(N/N=C/c1ccc(Cl)cc1)C1=C(O)c2ccccc2S(=O)(=O)N1	inactive	inactive	21.2	inactive	inactive	inactive	inactive	–	–	–	–	–	–	–	–	–
COc1ccc(/C=N/NC(=O)C2=C(O)c3ccccc3S(=O)(=O)N2)cc1O	inactive	inactive	42.9	–	inactive	–	inactive	10	10	–	–	–	–	–	–	–
O=C(N/N=C/c1cccc(Cl)c1)C1=C(O)c2ccccc2S(=O)(=O)N1	inactive	inactive	23.8	inactive	inactive	inactive	inactive	–	–	–	–	–	–	–	–	–
COc1ccc(/C=N/NC(=O)C2=C(O)c3ccccc3S(=O)(=O)N2)cc1OC	inactive	inactive	38	inactive	–	–	inactive	20	–	11	–	–	–	–	–	–
O=C(N/N=C/c1ccccc1[N+](=O)[O-])C1=C(O)c2ccccc2S(=O)(=O)N1	inactive	inactive	37.3	–	–	inactive	inactive	–	10	11	–	–	–	–	–	–
O=C(N/N=C/c1ccc([N+](=O)[O-])cc1)C1=C(O)c2ccccc2S(=O)(=O)N1	inactive	inactive	30.9	inactive	–	inactive	inactive	–	–	26	–	–	–	–	–	–
COc1ccc(/C=N/NC(=O)C2=C(O)c3ccccc3S(=O)(=O)N2)c(OC)c1OC	inactive	inactive	43.6	–	inactive	–	inactive	22	21	–	–	–	–	–	–	–
C[C@@H](O)[C@H]1C(=O)N2C(C(=O)O)=C(SCCNC=N)C[C@H]12 [IMIPENEM ANHYDROUS]	–	–	–	–	–	–	–	–	–	–	26	37	36	32	30	30
COc1ccc(/C=N/NC(=O)C2=C(O)c3ccccc3S(=O)(=O)N2)cc1	inactive	inactive	43.7	–	inactive	inactive	inactive	–	12	–	–	–	–	–	–	–
O=C(N/N=C/c1ccccc1O)C1=C(O)c2ccccc2S(=O)(=O)N1	inactive	inactive	40.7	inactive	inactive	inactive	inactive	–	–	–	–	–	–	–	–	–
O=C(N/N=C/c1ccccc1)C1=C(O)c2ccccc2S(=O)(=O)N1	inactive	inactive	37.6	inactive	inactive	inactive	inactive	–	–	–	–	–	–	–	–	–
O=C(N/N=C/c1ccccc1Cl)C1=C(O)c2ccccc2S(=O)(=O)N1	inactive	inactive	57.4	inactive	inactive	inactive	inactive	–	–	–	–	–	–	–	–	–
COc1ccc(O)c(C(C)(C)C)c1.COc1ccc(O)cc1C(C)(C)C	inactive	inactive	92.6	inactive	inactive	inactive	inactive	–	–	–	–	–	–	–	–	–
COc1cc(/C=N/NC(=O)C2=C(O)c3ccccc3S(=O)(=O)N2)ccc1O	inactive	inactive	35	–	inactive	inactive	inactive	–	15	–	–	–	–	–	–	–
O=C(N/N=C/c1ccc(O)cc1O)C1=C(O)c2ccccc2S(=O)(=O)N1	inactive	inactive	65	inactive	–	inactive	inactive	–	–	28	–	–	–	–	–	–
